From ChEMBL document CHEMBL1629563, “Pharmacokinetic and safety evaluation of BILR 355, a second-generation nonnucleoside reverse transcriptase inhibitor, in healthy volunteers” (Antimicrob Agents Chemother, 2008)

Columns and labels:
[1] = tested on: Homo sapiens; test: Toxicity in healthy human assessed as occurrence of nausea at 100 mg, po administered as single dose relative to control; assay type: organism-based; conditions: in vivo
[2] = tested on: Homo sapiens; test: Toxicity in healthy human assessed as occurrence of migraine at 5 mg, po administered as single dose relative to control; assay type: organism-based; conditions: in vivo
[3] = tested on: Homo sapiens; test: Toxicity in healthy human assessed as occurrence of migraine at 100 mg, po administered as single dose relative to control; assay type: organism-based; conditions: in vivo
[4] = tested on: Homo sapiens; test: Toxicity in healthy human assessed as occurrence of maculopapular rash at 75 mg, po administered as single dose relative to control; assay type: organism-based; conditions: in vivo
[5] = tested on: Homo sapiens; test: Toxicity in healthy human assessed as occurrence of flatulence at 12.5 mg, po administered as single dose relative to control; assay type: organism-based; conditions: in vivo
[6] = tested on: Homo sapiens; test: Toxicity in healthy human assessed as occurrence of frequent bowel movements at 25 mg, po administered as single dose relative to control; assay type: organism-based; conditions: in vivo
[7] = Half life in healthy human at 87.5 mg, po administered as single dose coadministered with 100 mg of ritonavir; assay type: ADME, organism-based; conditions: in vivo
[8] = Mean residence time in healthy human at 62.5 mg, po administered as single dose coadministered with 100 mg of ritonavir; assay type: ADME, organism-based; conditions: in vivo
[9] = Mean residence time in healthy human at 75 mg, po administered as single dose coadministered with 100 mg of ritonavir; assay type: ADME, organism-based; conditions: in vivo
[10] = Apparent volume of distribution at steady state in healthy human at 75 mg, po administered as single dose coadministered with 100 mg of ritonavir; assay type: ADME, organism-based; conditions: in vivo, read-out: Vss/F
Method in brief: (§1)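 Healthy male volunteers, fasted overnight, got one oral dose of BILR 355 in PEG solution with 200 ml water. Ritonavir 100 mg was given 10 h before and again with the dose. Plasma was sampled (EDTA) from predose to 144 h and assayed by validated LC-MS/MS. Cmax and Vz/F came from noncompartmental analysis. Vss/F = CL/F·(MRTp.o. − 1/Ka), with Ka from compartmental modelling.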

[11] = Renal clearance in healthy human at 50 mg, po administered as single dose coadministered with 100 mg of ritonavir by high-pressure liquid chromatography-tandem mass spectrometry/mass spectrometry method; assay type: ADME, organism-based, Kidney; conditions: in vivo, read-out: CL_renal (converted)
[12] = Renal clearance in healthy human at 62.5 mg, po administered as single dose coadministered with 100 mg of ritonavir by high-pressure liquid chromatography-tandem mass spectrometry/mass spectrometry method; assay type: ADME, organism-based, Kidney; conditions: in vivo, read-out: CL_renal (converted)
[13] = Renal clearance in healthy human at 75 mg, po administered as single dose coadministered with 100 mg of ritonavir by high-pressure liquid chromatography-tandem mass spectrometry/mass spectrometry method; assay type: ADME, organism-based, Kidney; conditions: in vivo, read-out: CL_renal (converted)
[14] = tested on: Homo sapiens; test: Toxicity in healthy human assessed as occurrence of aphthous stomatitis at 50 mg, po administered as single dose coadministered with 100 mg of ritonavir; assay type: organism-based; conditions: in vivo
[15] = tested on: Homo sapiens; test: Toxicity in high fat fed healthy human assessed as occurrence of diarrhea at 50 mg, po administered as single dose coadministered with 100 mg of ritonavir; assay type: organism-based; conditions: in vivo
[16] = tested on: Homo sapiens; test: Toxicity in healthy human assessed as occurrence of fatigue at 37.5 mg, po administered as single dose coadministered with 100 mg of ritonavir; assay type: organism-based; conditions: in vivo
[17] = tested on: Homo sapiens; test: Toxicity in healthy human assessed as occurrence of fatigue at 75 mg, po administered as single dose coadministered with 100 mg of ritonavir; assay type: organism-based; conditions: in vivo
[18] = tested on: Homo sapiens; test: Toxicity in high fat fed healthy human assessed as occurrence of fatigue at 50 mg, po administered as single dose coadministered with 100 mg of ritonavir; assay type: organism-based; conditions: in vivo
[19] = tested on: Homo sapiens; test: Toxicity in healthy human assessed as occurrence of maculopapular rash at 12.5 mg, po administered as single dose coadministered with 100 mg of ritonavir; assay type: organism-based; conditions: in vivo
[20] = AUC (0 to infinity) in healthy human at 12.5 mg, po administered as single dose; assay type: ADME, organism-based; set-up: dose 12.5 mg, route oral, time infinity; conditions: plasma
Method in brief: (§2)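 Healthy male volunteers, six active plus two placebo per dose group, single oral dose in PEG solution with 200 ml water after overnight fast; breakfast 60 to 90 min post-dose. EDTA plasma sampled predose to 144 h. Assayed by validated LC-MS/MS after protein precipitation. Noncompartmental analysis, AUC by linear up/log down trapezoidal rule; Vss = CL/F·(MRTp.o. − 1/Ka).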

[21] = AUC (0 to infinity) in healthy human at 100 mg, po administered as single dose; assay type: ADME, organism-based; set-up: dose 100 mg, time infinity, route oral; conditions: plasma; method in brief: as §2
[22] = AUC (0 to last) in healthy human at 100 mg, po administered as single dose; assay type: ADME, organism-based; set-up: dose 100 mg, time 0 - last, route oral; conditions: plasma; method in brief: as §2
[23] = Tmax in healthy human at 25 mg, po administered as single dose; assay type: ADME, organism-based; conditions: in vivo
[24] = Apparent volume of distribution in terminal phase in healthy human at 25 mg, po administered as single dose; assay type: ADME, organism-based; conditions: in vivo, read-out: Vz/F
Method in brief: (§3)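 Single fasting oral dose of BILR 355 in PEG solution with 200 ml tap water, given to healthy males. Standard breakfast came 60-90 min after the dose. EDTA plasma was sampled predose to 144 h, stored below −18°C and assayed by LC-MS/MS after protein precipitation. Noncompartmental analysis gave Vz/F. Vss/F = CL/F·(MRTp.o. − 1/Ka), with Ka from compartmental modelling.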

[25] = Apparent volume of distribution in terminal phase in healthy human at 50 mg, po administered as single dose; assay type: ADME, organism-based; conditions: in vivo, read-out: Vz/F; method in brief: as §3
[26] = Drug excretion in healthy human urine assessed as unchanged drug at 75 mg, po administered as single dose by high-pressure liquid chromatography-tandem mass spectrometry/mass spectrometry method; assay type: ADME, organism-based; conditions: read-out: Drug uptake
Method in brief: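 Urine was collected by weight after one oral dose of BILR 355 in PEG solution in fasted healthy males. Intervals were predose blank, 0-6, 6-24 and 24-72 h, with the bladder voided before each. Aliquots were stored at −20°C and assayed by LC-MS/MS. fe = amount of unchanged drug excreted (Ae) as a percentage of the administered dose.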

[27] = AUC (0 to infinity) in healthy human at 5 mg, po administered as single dose coadministered with 100 mg of ritonavir; assay type: ADME, organism-based; set-up: dose 5 mg, time infinity, route oral; conditions: plasma
Method in brief: (§4)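 Healthy male volunteers, fasted. Ritonavir 100 mg given 10 h before and again together with single oral BILR 355 in PEG solution. EDTA plasma sampled predose to 144 h. LC-MS/MS assay after protein precipitation. Noncompartmental analysis, AUC by linear up/log down trapezoidal rule; Vss = CL/F·(MRTp.o. − 1/Ka).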

[28] = AUC (0 to infinity) in healthy human at 12.5 mg, po administered as single dose coadministered with 100 mg of ritonavir; assay type: ADME, organism-based; set-up: dose 12.5 mg, route oral, time infinity; conditions: plasma; method in brief: as §4
[29] = AUC (0 to infinity) in healthy human at 50 mg, po administered as single dose coadministered with 100 mg of ritonavir; assay type: ADME, organism-based; set-up: dose 50 mg, time infinity, route oral; conditions: plasma; method in brief: as §4
[30] = Cmax in healthy human at 50 mg, po administered as single dose coadministered with 100 mg of ritonavir by high-pressure liquid chromatography-tandem mass spectrometry/mass spectrometry method; assay type: ADME, organism-based; set-up: dose 50 mg, route oral; conditions: in vivo; method in brief: as §1

half-life [7]: 9.61 h
MRT [8]: 14 h
MRT [9]: 17.4 h
Vd/F [10]: 105 L
CL renal [11]: 4.87 mL/min
CL renal [12]: 7.17 mL/min
CL renal [13]: 5.85 mL/min
AUC(0-inf) [20]: 0.0718 µg·h/mL
AUC(0-inf) [21]: 1.31 µg·h/mL
AUC(0-t) [22]: 1.3 µg·h/mL
Tmax [23]: 0.833 h
Vd/F [24]: 1040 L
Vd/F [25]: 460 L
dose excreted [26]: 0.602%
AUC(0-inf) [27]: 0.707 µg·h/mL
AUC(0-inf) [28]: 1.96 µg·h/mL
AUC(0-inf) [29]: 6.8 µg·h/mL
Cmax [30]: 0.468 µg/mL
SMILES: CCN1c2ncc(CCOc3cc[n+]([O-])c4ccccc34)cc2C(=O)N(C)c2cccnc21 [BILR 355]
Activity [1]: 0%
Activity [2]: 0%
Activity [3]: 0%
Activity [4]: 0%
Activity [5]: 0%
Activity [6]: 0%
Activity [14]: 0%
Activity [15]: 0%
Activity [16]: 0%
Activity [17]: 0%
Activity [18]: 16.7%
Activity [19]: 0%
